The values that follow come from ChEMBL document CHEMBL4145474, “Discovery of novel piperonyl derivatives as diapophytoene desaturase inhibitors for the treatment of methicillin-, vancomycin- and linezolid-resistant Staphylococcus aureus infections” (Eur J Med Chem, 2018).

Structures are written as SMILES. Active and inactive are the calls of the source. No cut-off for these calls is given here.

Assay [1] has as its system Staphylococcus aureus. Put plainly: Growth inhibition of vancomycin-intermediate methicillin-resistant Staphylococcus aureus Mu50 at 0.2 mM incubated for overnight. The class given is functional, organism-based. In outline: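 Overnight cultures washed in PBS and diluted in TSB to OD600 ~1.0. Inoculated to a final OD600 of about 0.05 into TSB containing compound (0.2 or 0.05 mM, from a 20 mM DMSO stock) or DMSO growth control, overlaid with paraffin wax. OD600 read every 30 min during overnight incubation at 37 °C.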

For assay [2], the target named is T1, 4,4'-diapophytoene desaturase (4,4'-diaponeurosporene-forming) (Staphylococcus aureus (strain Newman)) (UniProt O07855).
T1 sequence (whole entry): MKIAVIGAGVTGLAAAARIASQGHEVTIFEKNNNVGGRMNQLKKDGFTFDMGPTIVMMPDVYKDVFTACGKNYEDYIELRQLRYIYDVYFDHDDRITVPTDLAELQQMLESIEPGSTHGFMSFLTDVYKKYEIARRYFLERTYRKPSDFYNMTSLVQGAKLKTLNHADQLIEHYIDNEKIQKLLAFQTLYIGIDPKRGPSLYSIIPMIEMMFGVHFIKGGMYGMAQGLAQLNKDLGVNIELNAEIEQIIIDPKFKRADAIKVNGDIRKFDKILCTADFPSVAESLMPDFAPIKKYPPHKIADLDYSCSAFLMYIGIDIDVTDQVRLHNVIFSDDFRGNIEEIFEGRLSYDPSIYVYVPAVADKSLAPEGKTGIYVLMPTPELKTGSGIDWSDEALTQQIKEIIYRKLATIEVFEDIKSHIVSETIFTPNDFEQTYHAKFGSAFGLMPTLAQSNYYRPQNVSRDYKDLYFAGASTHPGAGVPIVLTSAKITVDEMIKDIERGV
Put plainly: Inhibition of CrtN in wild type Staphylococcus aureus Newman assessed as decrease in bacterial survival after 6 hrs by human whole blood killing assay relative to control. Particulars: Staphylococcus aureus subsp. aureus str. Newman. A digest of the protocol: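 Tubes were incubated 6 h at 37 °C, then serial dilutions were plated on TSA to count surviving CFU. Two independent experiments, compared against vehicle.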

Assay [3] has as its system Staphylococcus aureus. Put plainly: Antibacterial activity against vancomycin-intermediate methicillin-resistant Staphylococcus aureus Mu50 infected in BALB/c mouse assessed as decrease in bacterial survival in mouse liver at 0.1 to 0.4 mg, ip bid administered 4.5 days after 6 hrs bacterial infection measured after 90 hrs. In kind it is functional, organism-based. A digest of the protocol: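 6–8-week-old female BALB/c mice (SPF) dosed intraperitoneally twice daily over 4.5 d at 0.1 or 0.4 mg/bid. Pre-treatment started before infection; post-treatment started 6 h after infection. Vancomycin and linezolid controls given as pre-treatment at 0.4 mg/bid. Retro-orbital inoculation: Mu50 1.1 × 10⁹ CFU, NRS271 1.8 × 10⁸ CFU. Kidneys and livers homogenised in PBS/0.01% Triton X-100 and plated on TSA for CFU.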

The test system of assay [4] is Staphylococcus aureus. Put plainly: Antibacterial activity against wild type Staphylococcus aureus Newman infected in BALB/c mouse assessed as decrease in bacterial survival in mouse kidney at 0.1 to 0.4 mg, ip bid administered 4.5 days before 24 hrs bacterial infection measured after 90 hrs. The class given is functional, organism-based. In outline: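 Female BALB/c mice, 6-8 weeks old, infected retro-orbitally with 2.2 × 10⁷ CFU S. aureus Newman. Intraperitoneal dosing in 12 intervals: pre-treatment groups received a total of 50 or 200 mg/kg starting before infection; post-treatment groups received a total of 39 or 156 mg/kg starting 6 h after infection. Vehicle was ddH₂O. At 90 h post-infection, liver or kidney was homogenized in PBS/0.01% Triton X-100 and plated on TSA for CFU.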

Another assay concerns HEK-293T. Put plainly: Cytotoxicity against HEK293T cells assessed as reduction in cell viability after 72 hrs by CCK-8 assay. The class given is functional. Particulars: Homo sapiens. A digest of the protocol: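 HepG2 or HEK-293T cells were seeded at 5000 per well and grown 24 h at 37 °C, 5% CO₂. Cells were then exposed to compound for 72 h; compound came from DMSO, diluted in medium to final DMSO <0.4%, with a DMSO-matched vehicle control. Viability was read by 10% CCK-8 for 1 h, absorbance 450 nm, in triplicate.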

A word on the CC50: it is the concentration that lowers cell viability or growth by half. Regarding `CN(C/C=C/C=C/c1ccc(C(F)(F)F)cc1F)Cc1ccc2c(c1)OCO2.Cl`, the “growth inhibition (GI)” value in the assay with Staphylococcus aureus [1] is “inactive”. Moreover, the fold change (FC) in assay [2] was 10.9. In addition, the outcome in the assay on Staphylococcus aureus [3] and in the assay on Staphylococcus aureus [4] was Active. The CC50 in the assay on HEK-293T worked out at 92.6 µM.
